Source: ChEMBL document CHEMBL1145465, “PhoU is a persistence switch involved in persister formation and tolerance to multiple antibiotics and stresses in Escherichia coli” (2007)

Legend:
Type in all cases: functional
Escherichia coli [1] = experiment: Antibacterial activity against Escherichia coli K12 containing PhoU mutant assessed as cell count in log phase at 3 ug/ml after 5 hrs
Method in brief: (§1)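 Log-phase or stationary-phase cultures were exposed to ampicillin (100 μg/ml) or norfloxacin (3 μg/ml) in MOPS minimal medium, pH 5.0, at 37°C without shaking, for 5 h to 10 days. Aliquots were saline-washed and plated on LB for CFU/ml.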

Escherichia coli [2] = experiment: Antibacterial activity against Escherichia coli K12 mutant JHU313 containing plasmid vector at 0.1 ug/ml after 48 hrs by disc diffusion method
Method in brief: (§2)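 Kirby-Bauer disc assay: log-phase LB culture was spread on LB agar for confluent growth. 7-mm nitrocellulose discs were soaked in antibiotic at the listed concentration and placed on the agar. After 48 h at 37°C, the diameter of the inhibition zone was measured in mm.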

Escherichia coli [3] = experiment: Antibacterial activity against Escherichia coli K12 containing deletion deltaphoU mutant assessed as cell count in log phase at 3 ug/ml after 1 week
Method in brief: (§3)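 Log-phase or stationary-phase cultures of the ΔphoU deletion mutant (Datsenko–Wanner construction) were exposed to norfloxacin 3 μg/ml in MOPS minimal medium, pH 5.0, at 37°C without shaking, for up to 10 days. Sampled aliquots were washed in saline and plated on LB agar for CFU/ml.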

Escherichia coli [4] = experiment: Antibacterial activity against Escherichia coli K12 containing deletion deltaphoU mutant assessed as cell count in stationary phase at 3 ug/ml after 3 days; method in brief: as §3
Escherichia coli [5] = experiment: Antibacterial activity against Escherichia coli K12 containing deletion deltaphoU mutant assessed as cell count in log phase at 3 ug/ml after 10 days; method in brief: as §3
Escherichia coli [6] = experiment: Antibacterial activity against Escherichia coli K12 PhoU wild type W3110 at 2 ug/ml after 48 hrs by disc diffusion method
Method in brief: (§4)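 Kirby-Bauer disc assay. Log-phase LB culture (10⁸ bacteria) was spread for confluent growth on LB agar. 7 mm nitrocellulose discs soaked in antibiotic at the listed concentrations were laid on the agar. Inhibition zone diameter (mm) was measured after 48 h at 37°C.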

Escherichia coli [7] = experiment: Antibacterial activity against Escherichia coli K12 PhoU wild type W3110 assessed as cell count in stationary phase at 3 ug/ml after 5 hrs; method in brief: as §1
Escherichia coli [8] = experiment: Antibacterial activity against Escherichia coli K12 PhoU wild type W3110 at 0.1 ug/ml after 48 hrs by disc diffusion method; method in brief: as §4
Escherichia coli [9] = experiment: Antibacterial activity against Escherichia coli K12 PhoU wild type W3110 at 0.5 ug/ml after 48 hrs by disc diffusion method; method in brief: as §4
Escherichia coli [10] = experiment: Antibacterial activity against Escherichia coli K12 containing deletion deltaphoU mutant assessed as cell count in log phase at 3 ug/ml after 1 day; method in brief: as §3
Escherichia coli [11] = experiment: Antibacterial activity against Escherichia coli K12 PhoU wild type W3110 assessed as cell count in log phase at 3 ug/ml after 5 days; method in brief: as §1
Escherichia coli [12] = experiment: Antibacterial activity against Escherichia coli K12 containing deletion deltaphoU mutant assessed as cell count in log phase at 3 ug/ml after 3 days; method in brief: as §3
Escherichia coli [13] = experiment: Antibacterial activity against Escherichia coli K12 containing PhoU mutant assessed as cell count in log phase at 3 ug/ml after 10 days; method in brief: as §1
Escherichia coli [14] = experiment: Antibacterial activity against Escherichia coli K12 mutant JHU313 containing plasmid PhoU at 2 ug/ml after 48 hrs by disc diffusion method; method in brief: as §2
Escherichia coli [15] = experiment: Antibacterial activity against Escherichia coli K12 PhoU wild type W3110 assessed as cell count in log phase at 3 ug/ml after 3 days; method in brief: as §1
Escherichia coli [16] = experiment: Antibacterial activity against Escherichia coli K12 mutant JHU313 containing plasmid PhoU at 0.5 ug/ml after 48 hrs by disc diffusion method; method in brief: as §2
Escherichia coli [17] = experiment: Antibacterial activity against Escherichia coli K12 containing deletion deltaphoB mutant assessed as cell count in log phase at 100 ug/ml after 5 hrs
Method in brief: (§5)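 Deletion mutants were made by the Datsenko–Wanner method. Log-phase or stationary-phase cultures were exposed to ampicillin at 100 μg/ml. CFU/ml was determined at the start and after 5, 24 and 72 h of exposure.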

Escherichia coli [18] = experiment: Antibacterial activity against Escherichia coli K12 containing PhoU mutant assessed as cell count in log phase at 100 ug/ml after 5 hrs; method in brief: as §1
Escherichia coli [19] = experiment: Antibacterial activity against Escherichia coli K12 PhoU wild type W3110 at 6 ug/ml after 48 hrs by disc diffusion method; method in brief: as §4
Escherichia coli [20] = experiment: Antibacterial activity against Escherichia coli K12 containing deletion deltahipA mutant assessed as cell count in stationary phase at 100 ug/ml after 24 hrs; method in brief: as §5
Escherichia coli [21] = experiment: Antibacterial activity against Escherichia coli K12 containing deletion deltaphoBR mutant assessed as cell count in log phase at 100 ug/ml after 5 hrs; method in brief: as §5
Escherichia coli [22] = experiment: Antibacterial activity against Escherichia coli K12 containing deletion deltaphoBR mutant assessed as cell count in log phase at 100 ug/ml after 24 hrs; method in brief: as §5
Escherichia coli [23] = experiment: Antibacterial activity against Escherichia coli K12 containing deletion deltaphoBR mutant assessed as cell count in stationary phase at 100 ug/ml after 72 hrs; method in brief: as §5
Escherichia coli [24] = experiment: Antibacterial activity against Escherichia coli K12 PhoU wild type W3110 at 25 ug/ml after 48 hrs by disc diffusion method
Method in brief: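 Kirby-Bauer disc assay. Log-phase LB broth culture (10⁸ bacteria) was spread on LB agar for confluent growth. 7 mm nitrocellulose discs soaked in antibiotic solution at the listed concentration were placed on the agar. Inhibition zone diameter (mm) was measured after 48 h at 37°C.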

Escherichia coli [25] = experiment: Antibacterial activity against Escherichia coli K12 containing deletion deltaphoR mutant assessed as cell count in log phase at 100 ug/ml after 5 hrs
Method in brief: (§6)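 Wild-type W3110-derived deletion mutants were made by the Datsenko–Wanner method. Log-phase or stationary-phase cultures were exposed to ampicillin 100 μg/ml in MOPS minimal medium at pH 5.0, at 37°C without shaking. Aliquots were taken at set times, washed in saline and plated on LB for viable CFU/ml.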

Escherichia coli [26] = experiment: Antibacterial activity against Escherichia coli K12 containing deletion deltaphoR mutant assessed as cell count in log phase at 100 ug/ml after 24 hrs; method in brief: as §6
Escherichia coli [27] = experiment: Antibacterial activity against Escherichia coli K12 PhoU wild type W3110 assessed as cell count in log phase at 100 ug/ml after 5 days
Method in brief: (§7)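 Log-phase or stationary-phase cultures exposed to ampicillin 100 μg/ml in MOPS minimal medium (pH 5.0) at 37°C without shaking, for 5 h up to 10 days. Aliquots were taken at each time point, washed in saline and plated on LB plates for viable CFU/ml.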

Escherichia coli [28] = experiment: Antibacterial activity against Escherichia coli K12 containing deletion deltahipA mutant assessed as cell count in stationary phase at 100 ug/ml after 5 hrs; method in brief: as §5
Escherichia coli [29] = experiment: Antibacterial activity against Escherichia coli K12 containing deletion deltaphoR mutant assessed as cell count in stationary phase at 100 ug/ml after 24 hrs; method in brief: as §6
Escherichia coli [30] = experiment: Antibacterial activity against Escherichia coli K12 PhoU wild type W3110 assessed as cell count in stationary phase at 100 ug/ml after 1 day; method in brief: as §7
Escherichia coli [31] = experiment: Antibacterial activity against Escherichia coli K12 containing deletion deltaphoU mutant assessed as cell count in stationary phase at 100 ug/ml after 1 day; method in brief: as §6
Escherichia coli [32] = experiment: Antibacterial activity against Escherichia coli K12 mutant JHU313 containing plasmid vector at 1.5 ug/ml after 48 hrs by disc diffusion method; method in brief: as §2

In the case of CCn1cc(C(=O)O)c(=O)c2cc(F)c(N3CCNCC3)cc21 [NORFLOXACIN], the CFU (Escherichia coli [1]) is reported as 2 10^7/ml, the inhibition zone (IZ) (Escherichia coli [2]) is reported as 29 mm and the CFU (Escherichia coli [3]) is reported as 0 mL⁻¹. The CFU (Escherichia coli [4]) was 3 10^5/ml, the CFU (Escherichia coli [5]) was 0 mL⁻¹ and the inhibition zone (IZ) (Escherichia coli [6]) was 30 mm. For the same compound, the CFU (Escherichia coli [7]) was 5 10^9/ml, the inhibition zone (IZ) (Escherichia coli [8]) was 24 mm and the inhibition zone (IZ) (Escherichia coli [9]) was 27 mm. For the same compound, the CFU (Escherichia coli [10]) was 1 10^6/ml, the CFU (Escherichia coli [11]) was 7 10^2/ml and the CFU (Escherichia coli [12]) was 0 mL⁻¹. The CFU (Escherichia coli [13]) was 0 mL⁻¹, the inhibition zone (IZ) (Escherichia coli [14]) was 35 mm and the CFU (Escherichia coli [15]) was 5 10^4/ml. It also gave an inhibition zone (IZ) (Escherichia coli [16]) of 31 mm.
For CC1(C)S[C@@H]2[C@H](NC(=O)[C@H](N)c3ccccc3)C(=O)N2[C@H]1C(=O)O [AMPICILLIN], the CFU (Escherichia coli [17]) was 6 10^3/ml, the CFU (Escherichia coli [18]) was 20 mL⁻¹ and the inhibition zone (IZ) (Escherichia coli [19]) was 25 mm. For the same compound, the CFU (Escherichia coli [20]) was 1.8 10^9/ml, the CFU (Escherichia coli [21]) was 7 10^3/ml and the CFU (Escherichia coli [22]) was 2 10^3/ml. For the same compound, the CFU (Escherichia coli [23]) was 2 10^8/ml, the inhibition zone (IZ) (Escherichia coli [24]) was 28 mm and the CFU (Escherichia coli [25]) was 1 10^3/ml. For the same compound, the CFU (Escherichia coli [26]) was 1 10^2/ml, the CFU (Escherichia coli [27]) was 0 mL⁻¹ and the CFU (Escherichia coli [28]) was 6 10^9/ml. For the same compound, the CFU (Escherichia coli [29]) was 1.5 10^9/ml, the CFU (Escherichia coli [30]) was 2 10^9/ml and the CFU (Escherichia coli [31]) was 7 10^6/ml. For the same compound, the inhibition zone (IZ) (Escherichia coli [32]) was 27 mm.
